Key:
SK-BR-3 [1] = assay: Cell cycle arrest in human SK-BR-3 cells assessed as accumulation at Sub-G1 phase at 0.25 uM after 12 hrs using propidium iodide staining by FACS analysis; assay type: functional
SK-BR-3 [2] = assay: Cell cycle arrest in human SK-BR-3 cells assessed as accumulation at G2/M phase at 5 uM after 24 hrs using propidium iodide staining by FACS analysis; assay type: functional
Summary of the method: (§1)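 SKBR-3 cells in RPMI1640 with 10% heat-inactivated FBS at 37 °C and 5% CO₂ were treated for the stated times. Cells were fixed overnight in 70% EtOH at −20 °C, then stained with propidium iodide buffer (38 mM sodium citrate pH 7.5, 69 µM PI, 120 µg/mL RNase A) for 15 min at room temperature in the dark. Up to 1×10⁴ gated cells were analyzed by flow cytometry, giving percent distribution per phase.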

NCI/ADR-RES = assay: Growth inhibition of human NCI/ADR-RES cells after 48 hrs by SRB assay; assay type: functional
BT-549 = assay: Growth inhibition of human BT549 cells after 48 hrs by SRB assay; assay type: functional
SK-BR-3 [3] = assay: Cell cycle arrest in human SK-BR-3 cells assessed as accumulation at G1 phase at 0.50 uM after 6 hrs using propidium iodide staining by FACS analysis; assay type: functional; summary of the method: as §1
[4] = Cmax in Sprague-Dawley rat plasma at 20 mg/kg, ip; assay type: ADME, organism-based; parameters: dose 20 mg/kg, route intraperitoneal
Summary of the method: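 Male Sprague–Dawley rats (300–350 g, n=3), fasted overnight, received one i.p. dose in PBS with 0.1% Tween80 and 20% DMSO. Blood (150 µL) was drawn from saphenous and femoral veins into heparinized tubes at 0–24 h, and plasma was stored at –20 °C. Samples underwent tert-butyl methyl ether/n-hexane extraction, then C18 isocratic LC-MS/MS in MRM mode with an internal standard; the method was validated over 0.1–100 ng/mL.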

SK-BR-3 [5] = assay: Cell cycle arrest in human SK-BR-3 cells assessed as accumulation at G1 phase at 5 uM after 24 hrs using propidium iodide staining by FACS analysis; assay type: functional; summary of the method: as §1
SK-BR-3 [6] = assay: Cell cycle arrest in human SK-BR-3 cells assessed as accumulation at Sub-G1 phase at 0.50 uM after 6 hrs using propidium iodide staining by FACS analysis; assay type: functional
SK-BR-3 [7] = assay: Cell cycle arrest in human SK-BR-3 cells assessed as accumulation at G2/M phase at 0.25 uM after 24 hrs using propidium iodide staining by FACS analysis; assay type: functional; summary of the method: as §1
SK-MEL-28 = assay: Growth inhibition of human SK-MEL-28 cells after 48 hrs by SRB assay; assay type: functional
SK-BR-3 [8] = assay: Cell cycle arrest in human SK-BR-3 cells assessed as accumulation at G2/M phase at 0.25 uM after 6 hrs using propidium iodide staining by FACS analysis; assay type: functional; summary of the method: as §1
SK-MEL-2 = assay: Growth inhibition of human SK-MEL-2 cells after 48 hrs by SRB assay; assay type: functional
SK-BR-3 [9] = assay: Cell cycle arrest in human SK-BR-3 cells assessed as accumulation at S phase at 0.25 uM after 24 hrs using propidium iodide staining by FACS analysis; assay type: functional
SN12C = assay: Growth inhibition of human SN12C cells after 48 hrs by SRB assay; assay type: functional
MDA-MB-435 = assay: Growth inhibition of human MDA-MB-435 cells after 48 hrs by SRB assay; assay type: functional
SK-BR-3 [10] = assay: Cell cycle arrest in human SK-BR-3 cells assessed as accumulation at G1 phase at 0.25 uM after 3 hrs using propidium iodide staining by FACS analysis; assay type: functional; summary of the method: as §1
SK-BR-3 [11] = assay: Cell cycle arrest in human SK-BR-3 cells assessed as accumulation at S phase at 5 uM after 3 hrs using propidium iodide staining by FACS analysis; assay type: functional
SK-BR-3 [12] = assay: Cell cycle arrest in human SK-BR-3 cells assessed as accumulation at G1 phase at 0.10 uM after 18 hrs using propidium iodide staining by FACS analysis; assay type: functional; summary of the method: as §1
HCT-116 = assay: Growth inhibition of human HCT116 cells after 48 hrs by SRB assay; assay type: functional
SK-BR-3 [13] = assay: Cell cycle arrest in human SK-BR-3 cells assessed as accumulation at G1 phase at 5 uM after 18 hrs using propidium iodide staining by FACS analysis; assay type: functional; summary of the method: as §1
A549 = assay: Growth inhibition of human A549 cells after 48 hrs by SRB assay; assay type: functional
HCC 2998 = assay: Growth inhibition of human HCC2998 cells after 48 hrs by SRB assay; assay type: functional
SK-BR-3 [14] = assay: Cell cycle arrest in human SK-BR-3 cells assessed as accumulation at Sub-G1 phase at 5 uM after 3 hrs using propidium iodide staining by FACS analysis; assay type: functional
SK-BR-3 [15] = assay: Cell cycle arrest in human SK-BR-3 cells assessed as accumulation at Sub-G1 phase at 5 uM after 18 hrs using propidium iodide staining by FACS analysis; assay type: functional
LOX IMVI = assay: Growth inhibition of human LOXIMVI cells after 48 hrs by SRB assay; assay type: functional
UO-31 = assay: Growth inhibition of human UO31 cells after 48 hrs by SRB assay; assay type: functional
SK-BR-3 [16] = assay: Cell cycle arrest in human SK-BR-3 cells assessed as accumulation at G2/M phase at 5 uM after 3 hrs using propidium iodide staining by FACS analysis; assay type: functional; summary of the method: as §1
SK-BR-3 [17] = assay: Cell cycle arrest in human SK-BR-3 cells assessed as accumulation at S phase at 5 uM after 18 hrs using propidium iodide staining by FACS analysis; assay type: functional
SK-BR-3 [18] = assay: Cell cycle arrest in human SK-BR-3 cells assessed as accumulation at G2/M phase at 0.50 uM after 24 hrs using propidium iodide staining by FACS analysis; assay type: functional; summary of the method: as §1
HOP-92 = assay: Growth inhibition of human HOP92 cells after 48 hrs by SRB assay; assay type: functional
MOLT-4 = assay: Growth inhibition of human MOLT4 cells after 48 hrs by SRB assay; assay type: functional
SK-BR-3 [19] = assay: Cell cycle arrest in human SK-BR-3 cells assessed as accumulation at S phase at 0.25 uM after 18 hrs using propidium iodide staining by FACS analysis; assay type: functional
[20] = read-out: LC50 (the source's name)

For `Cc1ccc(C)c(COc2cc(NC(=O)c3ccc4c(c3)OCO4)ccc2N(C)S(C)(=O)=O)c1`, the Activity (SK-BR-3 [1]) was 6.85%, the Activity (SK-BR-3 [2]) was 28.29% and the GI50 (NCI/ADR-RES) was 56.2 nM. The TGI (NCI/ADR-RES) was 407 nM, the “growth inhibition (GI)” value (NCI/ADR-RES) was “Dose-dependent effect” and the CC50 (NCI/ADR-RES; [20]) was greater than 100000 nM. For the same molecule, the “growth inhibition (GI)” value (BT-549) was “Dose-dependent effect”, the GI50 (BT-549; BT-549, 48 h) was 656 nM and the TGI (BT-549; BT-549, 48 h) was greater than 100000 nM. For the same molecule, the CC50 (BT-549; BT-549, 48 h, read-out: LC50 (the source's name)) was greater than 100000 nM, the Activity (SK-BR-3 [3]) was 67.1% and the Cmax [4] was 1500 ng/mL. The Activity (SK-BR-3 [5]) was 31.87%, the Activity (SK-BR-3 [6]) was 4.03% and the Activity (SK-BR-3 [7]) was 22.53%. The “growth inhibition (GI)” value (SK-MEL-28) was “Dose-dependent effect”, the GI50 (SK-MEL-28; SK-MEL-28, 48 h) was 692 nM and the TGI (SK-MEL-28; SK-MEL-28, 48 h) was greater than 100000 nM. For the same molecule, the CC50 (SK-MEL-28; SK-MEL-28, 48 h, read-out: LC50 (the source's name)) was greater than 100000 nM, the Activity (SK-BR-3 [8]) was 9.32% and the “growth inhibition (GI)” value (SK-MEL-2) was “Dose-dependent effect”. For the same molecule, the GI50 (SK-MEL-2; SK-MEL-2, 48 h) was 89.7 nM, the TGI (SK-MEL-2; SK-MEL-2, 48 h) was 616 nM and the CC50 (SK-MEL-2; SK-MEL-2, 48 h, read-out: LC50 (the source's name)) was greater than 100000 nM. It also gave an Activity (SK-BR-3 [9]) of 10.87%, a GI50 (SN12C) of 472 nM and a TGI (SN12C) greater than 100000 nM. For the same molecule, the “growth inhibition (GI)” value (SN12C) was “Dose-dependent effect”, the CC50 (SN12C; [20]) was greater than 100000 nM and the “growth inhibition (GI)” value (MDA-MB-435) was “Dose-dependent effect”. It also gave a GI50 (MDA-MB-435; MDA-MB-435, 48 h) of 28.5 nM, a TGI (MDA-MB-435; MDA-MB-435, 48 h) of 91.4 nM and a CC50 (MDA-MB-435; MDA-MB-435, 48 h, read-out: LC50 (the source's name)) greater than 100000 nM. It also gave an Activity (SK-BR-3 [10]) of 69.63%, an Activity (SK-BR-3 [11]) of 16.49% and an Activity (SK-BR-3 [12]) of 75.43%. The “growth inhibition (GI)” value (HCT-116) was “Dose-dependent effect”, the TGI (HCT-116; HCT-116, 48 h) was 1020 nM and the CC50 (HCT-116; HCT-116, 48 h, read-out: LC50 (the source's name)) was greater than 100000 nM. For the same molecule, the Activity (SK-BR-3 [13]) was 63.55%, the “growth inhibition (GI)” value (A549) was “Dose-dependent effect” and the GI50 (A549; A549, 48 h) was 278 nM. The TGI (A549; A549, 48 h) was 13600 nM, the CC50 (A549; A549, 48 h, read-out: LC50 (the source's name)) was greater than 100000 nM and the “growth inhibition (GI)” value (HCC 2998) was “Dose-dependent effect”. For the same molecule, the TGI (HCC 2998; HCC 2998, 48 h) was 392 nM, the CC50 (HCC 2998; HCC 2998, 48 h, read-out: LC50 (the source's name)) was 2970 nM and the Activity (SK-BR-3 [14]) was 2.81%. It also gave an Activity (SK-BR-3 [15]) of 8.31%, a GI50 (LOX IMVI) of 66.6 nM and a TGI (LOX IMVI) greater than 100000 nM. For the same molecule, the “growth inhibition (GI)” value (LOX IMVI) was “Dose-dependent effect”, the CC50 (LOX IMVI; [20]) was greater than 100000 nM and the “growth inhibition (GI)” value (UO-31) was “Dose-dependent effect”. The GI50 (UO-31; UO-31, 48 h) was 395 nM, the TGI (UO-31; UO-31, 48 h) was greater than 100000 nM and the Activity (SK-BR-3 [16]) was 11.57%. For the same molecule, the Activity (SK-BR-3 [17]) was 6.73%, the Activity (SK-BR-3 [18]) was 28.14% and the “growth inhibition (GI)” value (HOP-92) was “Dose-dependent effect”. It also gave a GI50 (HOP-92; HOP-92, 48 h) of 3220 nM, a TGI (HOP-92; HOP-92, 48 h) greater than 100000 nM and a CC50 (HOP-92; HOP-92, 48 h, read-out: LC50 (the source's name)) greater than 100000 nM. For the same molecule, the “growth inhibition (GI)” value (MOLT-4) was “Dose-dependent effect”, the GI50 (MOLT-4; MOLT-4, 48 h) was 163 nM and the TGI (MOLT-4; MOLT-4, 48 h) was greater than 100000 nM. The CC50 (MOLT-4; MOLT-4, 48 h, read-out: LC50 (the source's name)) was greater than 100000 nM and the Activity (SK-BR-3 [19]) was 6.81%.

Source: ChEMBL document CHEMBL1932938, “From COX-2 inhibitor nimesulide to potent anti-cancer agent: synthesis, in vitro, in vivo and pharmacokinetic evaluation” (Eur J Med Chem, 2012)
